From ChEMBL document CHEMBL1671631, “Staphylococcus aureus PBP4 is essential for beta-lactam resistance in community-acquired methicillin-resistant strains” (2008)
Values after ≈ are worked out from the molar mass of the structure shown.

Legend:
Staphylococcus aureus [1] = test: Antimicrobial activity against wild type community-acquired methicillin-resistant Staphylococcus aureus MW2 serotype USA400 by microdilution method; assay type: functional
Outline: (§1)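 Broth microdilution MIC per CLSI guidelines, inoculum 5 x 10^5 CFU/ml, confirmed by plating serial dilutions. Run in triplicate; three independent clones per mutant. Reported as the median of at least three independent experiments. MBC: clear wells plated onto drug-free tryptic soy agar, 37°C, 24 and 48 h. pEPSA5-carrying strains tested with and without xylose, no chloramphenicol.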

Staphylococcus aureus [2] = test: Antimicrobial activity against community-acquired pbp3-deficient Staphylococcus aureus MW2 serotype USA400 by microdilution method; assay type: functional; outline: as §1
Staphylococcus aureus [3] = test: Antimicrobial activity against community-acquired pbp4-deficient Staphylococcus aureus MW2 serotype USA400 by microdilution method; assay type: functional; outline: as §1
Staphylococcus aureus [4] = test: Antimicrobial activity against community-acquired pbp3/4-deficient Staphylococcus aureus MW2 serotype USA400 by microdilution method; assay type: functional; outline: as §1
Staphylococcus aureus [5] = test: Antimicrobial activity against community-acquired pbp4::pbp4-deficient Staphylococcus aureus MW2 serotype USA400 by microdilution method; assay type: functional; outline: as §1
Staphylococcus aureus [6] = test: Antimicrobial activity against wild type community-acquired methicillin-resistant Staphylococcus aureus MW2 ex serotype USA400 by microdilution method; assay type: functional
Outline: (§2)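 Broth microdilution MIC per CLSI guidelines, inoculum 5 x 10^5 CFU/ml, confirmed by plating serial dilutions. Run in triplicate; three independent clones per mutant. Reported as the median of at least three independent experiments.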

Staphylococcus aureus [7] = test: Antimicrobial activity against community-acquired pbp3-deficient Staphylococcus aureus MW2 ex serotype USA400 by microdilution method; assay type: functional; outline: as §2
Staphylococcus aureus [8] = test: Antimicrobial activity against community-acquired pbp4-deficient Staphylococcus aureus MW2 ex serotype USA400 by microdilution method; assay type: functional; outline: as §1
Staphylococcus aureus [9] = test: Antimicrobial activity against community-acquired pbp3/4-deficient Staphylococcus aureus MW2 ex serotype USA400 by microdilution method; assay type: functional; outline: as §1
Staphylococcus aureus [10] = test: Antimicrobial activity against wild type community-acquired methicillin-resistant Staphylococcus aureus USA300 by microdilution method; assay type: functional; outline: as §1
Staphylococcus aureus [11] = test: Antimicrobial activity against community-acquired pbp4-deficient Staphylococcus aureus USA300 by microdilution method; assay type: functional; outline: as §1
Staphylococcus aureus [12] = test: Antimicrobial activity against community-acquired pbp4::pbp4-deficient Staphylococcus aureus USA300 by microdilution method; assay type: functional; outline: as §1
Staphylococcus aureus [13] = test: Antimicrobial activity against wild type hospital-acquired methicillin-resistant Staphylococcus aureus COL serotype USA500 by microdilution method; assay type: functional; outline: as §1
Staphylococcus aureus [14] = test: Antimicrobial activity against hospital-acquired pbp3-deficient Staphylococcus aureus COL serotype USA500 by microdilution method; assay type: functional; outline: as §1
Staphylococcus aureus [15] = test: Antimicrobial activity against hospital-acquired pbp4-deficient Staphylococcus aureus COL serotype USA500 by microdilution method; assay type: functional; outline: as §1
Staphylococcus aureus [16] = test: Antimicrobial activity against hospital-acquired pbp3/4-deficient Staphylococcus aureus COL serotype USA500 by microdilution method; assay type: functional; outline: as §1
[17] = Antimicrobial activity against wild type hospital-acquired methicillin-resistant Staphylococcus aureus N315 serotype USA100 by microdilution method; assay type: functional, Staphylococcus aureus subsp. aureus N315; outline: as §1
[18] = Antimicrobial activity against hospital-acquired pbp4-deficient Staphylococcus aureus N315 serotype USA100 by microdilution method; assay type: functional, Staphylococcus aureus subsp. aureus N315; outline: as §2
[19] = Antimicrobial activity against wild type hospital-acquired methicillin-resistant vancomycin-intermediate Staphylococcus aureus Mu50 serotype USA100 by microdilution method; assay type: functional, Staphylococcus aureus subsp. aureus Mu50; outline: as §1
[20] = Antimicrobial activity against hospital-acquired pbp4-deficient Staphylococcus aureus Mu50 serotype USA100 by microdilution method; assay type: functional, Staphylococcus aureus subsp. aureus Mu50; outline: as §1
Staphylococcus aureus [21] = test: Antimicrobial activity against wild type community-acquired methicillin-resistant Staphylococcus aureus MW2 (USA400) after 48 hrs by microdilution method; assay type: functional
Staphylococcus aureus [22] = test: Antimicrobial activity against wild type community-acquired methicillin-resistant Staphylococcus aureus USA300 after 48 hrs by microdilution method; assay type: functional; settings: USA300, 48 h
Staphylococcus aureus [23] = test: Antimicrobial activity against wild type hospital-acquired methicillin-resistant Staphylococcus aureus COL after 48 hrs by microdilution method; assay type: functional
Staphylococcus aureus [24] = test: Antimicrobial activity against wild type hospital-acquired methicillin-resistant Staphylococcus aureus 252 after 48 hrs by microdilution method; assay type: functional; settings: Staphylococcus aureus, 252, 48 h
Staphylococcus aureus [25] = test: Antimicrobial activity against wild type hospital-acquired methicillin-resistant vancomycin-intermediate Staphylococcus aureus Mu50 after 48 hrs by microdilution method; assay type: functional; settings: Mu50, 48 h
Staphylococcus aureus [26] = test: Antimicrobial activity against community-acquired pbp4-deficient Staphylococcus aureus MW2 serotype USA400 by microdilution method relative to wild type; assay type: functional
Outline: (§3)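 Broth microdilution MIC per CLSI, inoculum 5 x 10^5 CFU/ml, inoculum confirmed by plating serial dilutions. Three independent clones tested per mutant, each in triplicate. Reported value is the median of at least three independent experiments. MBC obtained by plating clear wells onto drug-free tryptic soy agar, incubated 37°C for 24 and 48 h.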

Staphylococcus aureus [27] = test: Antimicrobial activity against community-acquired pbp4-deficient Staphylococcus aureus USA300 by microdilution method relative to wild type; assay type: functional; outline: as §3

Structure (SMILES) | MIC (Staphylococcus aureus [1]) | MIC (Staphylococcus aureus [2]) | MIC (Staphylococcus aureus [3]) | MIC (Staphylococcus aureus [4]) | MIC (Staphylococcus aureus [5]) | MIC (Staphylococcus aureus [6]) | MIC (Staphylococcus aureus [7]) | MIC (Staphylococcus aureus [8]) | MIC (Staphylococcus aureus [9]) | MIC (Staphylococcus aureus [10]) | MIC (Staphylococcus aureus [11]) | MIC (Staphylococcus aureus [12]) | MIC (Staphylococcus aureus [13]) | MIC (Staphylococcus aureus [14]) | MIC (Staphylococcus aureus [15]) | MIC (Staphylococcus aureus [16]) | MIC [17] | MIC [18] | MIC [19] | MIC [20] | other results
CO[C@@]1(NC(=O)Cc2cccs2)C(=O)N2C(C(=O)O)=C(COC(N)=O)CS[C@@H]21 [CEFOXITIN] | 64 µg/mL (≈ 150 µM) | 64 µg/mL (≈ 150 µM) | 64 µg/mL (≈ 150 µM) | 64 µg/mL (≈ 150 µM) | 64 µg/mL (≈ 150 µM) | 16 µg/mL (≈ 37.4 µM) | 32 µg/mL (≈ 74.9 µM) | 16 µg/mL (≈ 37.4 µM) | 32 µg/mL (≈ 74.9 µM) | 64 µg/mL (≈ 150 µM) | 64 µg/mL (≈ 150 µM) | 64 µg/mL (≈ 150 µM) | 128 µg/mL (≈ 299 µM) | 128 µg/mL (≈ 299 µM) | 128 µg/mL (≈ 299 µM) | 128 µg/mL (≈ 299 µM) | 64 µg/mL (≈ 150 µM) | 64 µg/mL (≈ 150 µM) | 256 µg/mL (≈ 599 µM) | 256 µg/mL (≈ 599 µM) | MBC (Staphylococcus aureus [21]): > 256 µg/mL; MBC (Staphylococcus aureus [22]): > 256 µg/mL; MBC (Staphylococcus aureus [23]): > 256 µg/mL; MBC (Staphylococcus aureus [24]): > 256 µg/mL; MBC (Staphylococcus aureus [25]): > 256 µg/mL
CCOc1ccc2ccccc2c1C(=O)N[C@@H]1C(=O)N2[C@@H]1SC(C)(C)[C@@H]2C(=O)O [NAFCILLIN] | 16 µg/mL (≈ 38.6 µM) | 16 µg/mL (≈ 38.6 µM) | 1 µg/mL (≈ 2.41 µM) | 1 µg/mL (≈ 2.41 µM) | 16 µg/mL (≈ 38.6 µM) | 16 µg/mL (≈ 38.6 µM) | 16 µg/mL (≈ 38.6 µM) | 1 µg/mL (≈ 2.41 µM) | 1 µg/mL (≈ 2.41 µM) | 16 µg/mL (≈ 38.6 µM) | 1 µg/mL (≈ 2.41 µM) | 16 µg/mL (≈ 38.6 µM) | 64 µg/mL (≈ 154 µM) | 64 µg/mL (≈ 154 µM) | 64 µg/mL (≈ 154 µM) | 64 µg/mL (≈ 154 µM) | 64 µg/mL (≈ 154 µM) | 64 µg/mL (≈ 154 µM) | 256 µg/mL (≈ 618 µM) | 256 µg/mL (≈ 618 µM) | fold change (FC) (Staphylococcus aureus [26]): 16; fold change (FC) (Staphylococcus aureus [27]): 16
Cc1onc(-c2ccccc2)c1C(=O)N[C@@H]1C(=O)N2[C@@H]1SC(C)(C)[C@@H]2C(=O)O [OXACILLIN] | – | 64 µg/mL (≈ 159 µM) | 4 µg/mL (≈ 9.96 µM) | 4 µg/mL (≈ 9.96 µM) | 64 µg/mL (≈ 159 µM) | – | – | 2 µg/mL (≈ 4.98 µM) | 1 µg/mL (≈ 2.49 µM) | 64 µg/mL (≈ 159 µM) | 4 µg/mL (≈ 9.96 µM) | 64 µg/mL (≈ 159 µM) | 64 µg/mL (≈ 159 µM) | 256 µg/mL (≈ 638 µM) | 256 µg/mL (≈ 638 µM) | 256 µg/mL (≈ 638 µM) | 256 µg/mL (≈ 638 µM) | – | 256 µg/mL (≈ 638 µM) | 256 µg/mL (≈ 638 µM) | fold change (FC) (Staphylococcus aureus [27]): 16; MBC (Staphylococcus aureus [21]): 256 µg/mL (≈ 638 µM); MBC (Staphylococcus aureus [22]): 256 µg/mL (≈ 638 µM); MBC (Staphylococcus aureus [23]): > 256 µg/mL; MBC (Staphylococcus aureus [24]): > 256 µg/mL; MBC (Staphylococcus aureus [25]): > 256 µg/mL
